Experimental data published in ChEMBL document CHEMBL1150687, “Three new cytotoxic sesterterpenes from a marine sponge Spongia sp” (J Nat Prod, 2003).
≈ marks a conversion by molar mass, not a printed value. Calls of active or inactive are those of the source. The rule behind the calls is not given here.

Columns and labels:
A549 = assay: Cytotoxicity against human A549 cells; type: functional, cell-based
CCRF S-180 [1] = assay: Antitumor activity against mouse S180 cells xenografted ICR/kwl mouse assessed as increase in mouse life span at 5 mg/kg, ip relative to control; type: functional
In short: (§1)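 Female ICR/kwl mice (7 weeks, 19-21 g), six per group, inoculated ip with 0.1 mL sarcoma-180 suspension (1×10^7 cells/mL in saline). Compound dissolved in a little dimethylacetamide, suspended in 10% Tween 80-saline (1 mg/mL), given ip on days 1, 5 and 9 after inoculation. Survival followed; ILS (%) = (A/B − 1)×100 from weighed median survival days, treated versus untreated controls.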

KB = assay: Cytotoxicity against human KB cells; type: functional, cell-based
HeLa = assay: Cytotoxicity against human HeLa cells; type: functional, cell-based
L1210 = assay: Cytotoxicity against mouse L1210 cells; type: functional, cell-based
CCRF S-180 [2] = assay: Antitumor activity against mouse S180 cells xenografted ICR/kwl mouse assessed as increase in mouse life span at 10 mg/kg, ip relative to control; type: functional; in short: as §1

In the case of CC1(C)CCC[C@]2(C)[C@H]3C[C@@H](O)[C@]4(C)[C@@H]5C(=CC[C@H]4[C@]3(C)CC[C@@H]12)C(=O)O[C@H]5O, the IC50 (A549) is reported as 14.8 µg/mL (≈ 36.8 µM), the Activity (CCRF S-180 [1]) is reported as “inactive” and the IC50 (KB) is reported as 14.3 µg/mL (≈ 35.5 µM). The IC50 (HeLa) was 15 µg/mL (≈ 37.3 µM) and the IC50 (L1210) was 2.3 µg/mL (≈ 5.71 µM).
Work on CO[C@@H]1C[C@H]2[C@]3(C)CC[C@H]4C(C)(C)CCC[C@]4(C)[C@H]3C[C@@H](OC(C)=O)[C@]2(C)C2=C1C(=O)O[C@H]2O yielded an IC50 (A549) of 5.3 µg/mL (≈ 11.2 µM), an IC50 (KB) of 15.6 µg/mL (≈ 32.9 µM) and an IC50 (HeLa) of 5.3 µg/mL (≈ 11.2 µM). For the same compound, the IC50 (L1210) was 2.2 µg/mL (≈ 4.64 µM).
CC1(C)CCC[C@]2(C)[C@H]3C[C@@H](O)[C@]4(C)[C@H]5COC(=O)C5=CC[C@H]4[C@]3(C)CC[C@@H]12 was tested, and the IC50 (A549) was 16.5 µg/mL (≈ 42.7 µM), the Activity (CCRF S-180 [1]; route intraperitoneal) was 50.3% and the IC50 (KB) was 17.1 µg/mL (≈ 44.2 µM). The IC50 (HeLa) was 16.5 µg/mL (≈ 42.7 µM) and the IC50 (L1210) was 1.6 µg/mL (≈ 4.14 µM).
Work on CO[C@@]12[C@H](COC(N)=O)C3=C(C(=O)C(C)=C(N)C3=O)N1C[C@@H]1N[C@@H]12 [MITOMYCIN] yielded an IC50 (A549) of 0.02 µg/mL (≈ 0.0598 µM), an IC50 (KB) of 0.015 µg/mL (≈ 0.0449 µM) and an IC50 (HeLa) of 0.015 µg/mL (≈ 0.0449 µM). The IC50 (L1210) was 0.02 µg/mL (≈ 0.0598 µM).
Work on CC1(C)CCC[C@]2(C)[C@H]3C[C@@H](O)[C@]4(C)c5cocc5CC[C@H]4[C@]3(C)CC[C@@H]12 yielded an IC50 (A549) of over 50 µg/mL, an IC50 (KB) of over 50 µg/mL and an IC50 (HeLa) of 19.5 µg/mL (≈ 52.6 µM). For the same compound, the IC50 (L1210) was over 50 µg/mL.
In the case of O=c1[nH]cc(F)c(=O)[nH]1 [FLUOROURACIL], the Activity (CCRF S-180 [1]; route intraperitoneal) is reported as 32.9% and the Activity (CCRF S-180 [2]) is reported as “Active”.
CC(=O)O[C@@H]1C[C@@H]2[C@@]3(C)CCCC(C)(C)[C@@H]3CC[C@@]2(C)[C@@H]2CC=C3C(=O)O[C@@H](O)[C@@H]3[C@@]12C was tested, and the IC50 (A549) was 23.7 µg/mL (≈ 53.3 µM), the IC50 (KB) was 18.5 µg/mL (≈ 41.6 µM) and the IC50 (HeLa) was 26 µg/mL (≈ 58.5 µM). For the same compound, the IC50 (L1210) was 13.2 µg/mL (≈ 29.7 µM).
Work on CC(=O)O[C@@H]1C[C@@H]2[C@@]3(C)CCCC(C)(C)[C@@H]3CC[C@@]2(C)[C@@H]2CC=C3CO[C@@H](O)[C@@H]3[C@@]12C yielded an IC50 (A549) of 29.4 µg/mL (≈ 68.3 µM), an Activity (CCRF S-180 [2]; route intraperitoneal) of 28% and an IC50 (KB) of 16.2 µg/mL (≈ 37.6 µM). The IC50 (HeLa) was 22.5 µg/mL (≈ 52.2 µM) and the IC50 (L1210) was 2.1 µg/mL (≈ 4.88 µM).
